Most compounds without a hit are left out; they make up all but 4.2% or so of the library.
Rad51 HR inh: Rad51 (human) homologous recombination inhibition | Q06609 | hRad51 DNA strand exchange, fluorescence dequenching | inhibition, % at 10 µM | actives 0.085% (n = 200,000) | AID 1385;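 active = inhibition above 40% at the single screening dose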;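 also: 0% = DMSO control wells and 100% = blanks with heterologous ssDNA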
Target sequence (Q06609 whole entry, looked up): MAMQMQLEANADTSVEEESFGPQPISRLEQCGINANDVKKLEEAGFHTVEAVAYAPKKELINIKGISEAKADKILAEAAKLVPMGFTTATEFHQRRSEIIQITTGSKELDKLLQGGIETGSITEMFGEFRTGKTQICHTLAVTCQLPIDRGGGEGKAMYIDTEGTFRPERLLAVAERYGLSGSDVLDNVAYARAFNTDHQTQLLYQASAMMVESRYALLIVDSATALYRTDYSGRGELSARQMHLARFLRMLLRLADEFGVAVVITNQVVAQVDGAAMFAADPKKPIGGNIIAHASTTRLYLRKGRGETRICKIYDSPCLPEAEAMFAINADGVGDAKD
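Material: Human Rad51 nucleoprotein filaments preassembled on unlabelled ssDNA | Also added: Labelled 47-mer dsDNA for strand exchange | Dosing: Single dose, 10 µM final compound | Schedule: 30-min compound preincubation and 15-min exchange, both room temperature | Technique: Fluorescence dequenching at 485/520 nm | Measure: Percent inhibition relative to plate controls and blanks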
WT yeast gro inh: growth inhibition of WT yeast, mitochondrial fusion screen; mitochondrial fusion phenotypic screen, WT strain; inhibition, % at 10 µM; actives 2.1% (n = 190,000); AID 1362; in the data active = inhibition above about 58%; tested in S. cerevisiae
Autophagy mod: autophagy modulation, high-content screen; actives 0.98% (n = 190,000); MEF GFP-LC3 puncta imaging; test concentration mostly 10 µM; calls only at 10 µM (by protocol);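 active = percentage of spot-positive cells more than 3 SD above its plate mean, without a fluorescence outlier flag or 80% toxicity; inconclusive = no clear call, values can overlap the other calls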;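 also: spot-positive cell cutoff set from DMSO-treated cells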
KCC2 mod: KCC2 (human) Cl- transport modulation; Q9H2X9; KCC2 cells, thallium flux FluoZin-2 fluorescence; B-score of Tl+ flux slope (higher = more flux/activation; lower = inhibition) at 10 µM; actives 2.2% (n = 190,000); AID 1456;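 active = thallium flux slope and its plate-corrected score both differing from the plate sample mean at a set confidence after two filtering rounds, in either direction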;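 also: slope of fluorescence scaled to starting intensity during 10 to 20 s after thallium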
Insulin prom up: MIN6 insulin promoter up-regulation | actives 0.3% (n = 190,000) | AID 1625 | z-score at 5 µM | MIN6 insulin promoter-GFP reporter, high-content imaging; stronger effect = higher value;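 active = z-score above 3 at 5 µM with at least 500 cells counted in the well; inconclusive = wells under 500 cells, flagged as cytotoxic or low count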
SKKanGAS inh: SKKanGAS growth inhibition; S. pyogenes SKKanGAS, kanamycin growth, BacTiter-Glo, 6 h; inhibition, % at 7.5 µM; actives 1.3% (n = 300,000);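 active = mean replicate score, as percent of positive control median, at least 50; inconclusive = mean below 50 but one replicate at or above 50; inactive = mean and every replicate below 50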;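 also: strain carries kanamycin resistance gene driven by streptokinase promoter and grows in 40 µg/ml kanamycin; loss of luminescence reflects streptokinase promoter inhibition or plain growth inhibition; 0% = median of DMSO wells and 100% = positive control at its reference dose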
KCC2 secondary: KCC2 (human) modulation, secondary assay; actives 15% (n = 3,700); normalised thallium flux (F/F0 slope) at 10 µM; shares compounds with KCC2 mod; AID 1713; HEK293-KCC2, thallium flux, FluoZin2 fluorescence; stronger effect = higher value;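 active = thallium flux slope above the same plate's solvent-only control mean plus 3 SD; inconclusive = the two replicate wells disagree; inactive = no significant difference from solvent-only control wells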
KCC2 bumet counter: thallium flux persisting under bumetanide in KCC2 cells, counter-screen secondary assay | shares compounds with KCC2 mod | HEK293-KCC2 + bumetanide/ouabain, thallium flux FluoZin2; stronger effect = higher value | normalized thallium flux at 10 µM | actives 49% (n = 3,700);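 active = thallium entry rate above the same plate's blocked-transporter control wells by more than 3 SD; inconclusive = the two repeat wells disagree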;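 also: raw slope of fluorescence over initial fluorescence between 10 and 20 s after thallium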
KCC2 sec2: confirmation of human KCC2 transport modulators | HEK293-KCC2, thallium flux FluoZin2 fluorescence; actives lie on both sides; F/F0 rise rate, 10–20 s post-thallium | normalized thallium flux at 10 µM | actives 23% (n = 3,700) | shares compounds with KCC2 mod;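 active = thallium flux slope more than 3 SD above or below the plate's solvent-only control mean, mostly below; inconclusive = the two repeat wells disagreed; inactive = no significant shift from solvent-only controls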;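 also: raw slope with 0.1% DMSO as baseline and bumetanide as block control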
HEK counter1: parental HEK flux effect, counter-screen; thallium flux rate (normalised fluorescence) at 10 µM; shares compounds with KCC2 mod; HEK293 parental cells, thallium flux FluoZin2, ouabain; baseline-ratio fluorescence slope, 10–20 s after thallium; actives 46% (n = 3,700); AID 1716;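 active = thallium flux rate significantly above the same plate's solvent-only control wells, beyond their mean plus 3 SD; inconclusive = the two replicate wells gave conflicting results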
KCC2 ouabain: modulates human KCC2 on retest with ouabain; shares compounds with KCC2 mod; HEK293-KCC2, thallium flux FluoZin2 fluorescence; bidirectional: low = inhibitor, high = activator; raw Tl+ flux slope (below DMSO = inhibition, above = activation) at 10 µM; actives 48% (n = 3,700);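 active = thallium flux slope beyond 3 SD from same-plate DMSO control mean in most replicates, usually higher, sometimes lower; inconclusive = repeat tests gave conflicting results; inactive = no significant difference from controls in most replicates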;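 also: slope of initial-normalized fluorescence between seconds 10 and 20 after thallium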
HEK293 Tl flux2: parental HEK flux effect, counter-screen 2; shares compounds with KCC2 mod; HEK293 parental, thallium flux FluoZin-2 fluorescence slope; thallium flux slope at 10 µM; actives 33% (n = 3,700);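 active = thallium flux slope above the same plate's solvent-control mean plus 3 SD in both duplicate wells; inconclusive = duplicate wells that disagreed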;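 also: run without ouabain in cells lacking the KCC2 cotransporter; slope of fluorescence scaled to its starting value between 10 and 20 s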
Starred values were filed as active, the others as inactive.

`S=c1[nH]nc(-c2ccc3ccccc3n2)n1-c1cc(Cl)cc(Cl)c1` gave Rad51 HR inh 10, WT yeast gro inh 60*, Autophagy mod inactive, KCC2 mod 22*, Insulin prom up -0.87, SKKanGAS inh 37, KCC2 secondary 0.021*, KCC2 bumet counter 0.054*, KCC2 sec2 0.033, HEK counter1 0.039*, KCC2 ouabain 0.051* and HEK293 Tl flux2 0.013*.
COc1ccc(NCc2cccnc2)cc1 was read as SKKanGAS inh -6.
Screening O=C(N/N=C/c1c[nH]c2ccc(Br)cc12)c1ccn(Cc2ccc(Cl)cc2)n1 returned WT yeast gro inh 7, Autophagy mod inactive, KCC2 mod 1.5, Insulin prom up -0.13 and SKKanGAS inh 26.
`CC(C)(C)C(=O)/C=c1\[nH]c(=O)/c(=C\c2ccccc2F)s1` gave Rad51 HR inh 3, WT yeast gro inh 3, Autophagy mod inactive, KCC2 mod 18*, Insulin prom up -0.09, SKKanGAS inh 18, KCC2 secondary 0.0078, KCC2 bumet counter 0.024*, KCC2 sec2 0.038*, HEK counter1 0.015*, KCC2 ouabain 0.032* and HEK293 Tl flux2 0.018*.
`Oc1ccc(-c2nnc(-c3ccccc3)c(-c3ccccc3)n2)cc1` gave Rad51 HR inh -8, WT yeast gro inh 4, Autophagy mod inactive, KCC2 mod 0.13, Insulin prom up 0.24 and SKKanGAS inh 0.
`CC(C)C(OC(=O)c1nsc(Cl)c1Cl)C(=O)NCC1CCCO1` (centres undefined) gave SKKanGAS inh 10.
`COc1ccc(C(=O)CSc2nnc(-c3ccccc3)o2)cc1` gave Rad51 HR inh 3, WT yeast gro inh -10, Autophagy mod inactive, KCC2 mod -2.2, Insulin prom up 0.83 and SKKanGAS inh -10.
For Cc1n[nH]c(C)c1CCCOc1ccccc1 the results were Rad51 HR inh 3, WT yeast gro inh 2, Autophagy mod inactive and SKKanGAS inh inconclusive.
Cc1ccc2nc(NC(=O)c3ccccn3)sc2c1 was read as WT yeast gro inh 47, Autophagy mod inactive, KCC2 mod 7.9*, Insulin prom up -1.2, SKKanGAS inh 85*, KCC2 secondary inconclusive, KCC2 bumet counter 0.041*, KCC2 sec2 0.032, HEK counter1 0.018*, KCC2 ouabain 0.036* and HEK293 Tl flux2 0.011*.
`CCC(C)[C@H]1COCCS(=O)(=O)N1Cc1ccccc1` (some centres undefined) gave SKKanGAS inh 2.
O=C(c1cccc(C(F)(F)F)c1)C1CCCN(C(=O)CN2CCOC2=O)C1 (centres undefined) was read as SKKanGAS inh -1.
COc1cc(/C=C/C(=O)OCC(=O)N2CCC(C)CC2)ccc1O was read as SKKanGAS inh 0.
O=C(NC(=S)Nc1ccccc1N1CCOCC1)c1ccc(-c2ccccc2F)o1 was read as Rad51 HR inh 5, KCC2 mod 15*, Insulin prom up -1.8, SKKanGAS inh 14, KCC2 secondary 0.011, KCC2 bumet counter 0.028*, KCC2 sec2 0.037, HEK counter1 0.034*, KCC2 ouabain 0.031* and HEK293 Tl flux2 0.012.
O=C(N/N=C/c1ccc(-c2cccc(C(F)(F)F)c2)o1)c1ccccc1Br was read as Rad51 HR inh -9, WT yeast gro inh -3, Autophagy mod inactive, Insulin prom up 0.03 and SKKanGAS inh 11.
`CCCSc1nsc(NC(=O)CC)n1` gave Rad51 HR inh -18, WT yeast gro inh -12, Autophagy mod inactive, KCC2 mod -0.049, Insulin prom up -0.54 and SKKanGAS inh 6.
Screening CCOc1ccc(NC(=S)NC(=O)c2ccco2)cc1 returned KCC2 mod 184*, Insulin prom up -0.19, SKKanGAS inh 23, KCC2 secondary 0.063*, KCC2 bumet counter 0.18*, KCC2 sec2 0.048*, HEK counter1 0.11*, KCC2 ouabain 0.098* and HEK293 Tl flux2 0.041*.
ClC(Cl)c1nnc(-c2ccccc2)c(-c2c[nH]c3ccccc23)n1 was read as Rad51 HR inh 3, WT yeast gro inh 7, Autophagy mod inactive, KCC2 mod -2.5, Insulin prom up 0.31 and SKKanGAS inh 11.
Cc1cccc(C)c1NC(=O)CNC(=O)c1cn(-c2ccccc2)nc1-c1ccccc1 was read as SKKanGAS inh 18.
For NC(=O)CC(NC(=O)Cc1ccc(Br)cc1)c1ccc(NCCc2ccc(F)cc2)c([N+](=O)[O-])c1 (centres undefined) the results were Rad51 HR inh -4, KCC2 mod -3*, Insulin prom up -0.29, SKKanGAS inh 8, KCC2 secondary 0.017, KCC2 bumet counter 0.0039, KCC2 sec2 inconclusive, HEK counter1 inconclusive, KCC2 ouabain 0.014 and HEK293 Tl flux2 0.0096.

Screens deposited in PubChem by several laboratories.
